Assay results published in ChEMBL document CHEMBL1126276, “Synthesis and antimalarial properties of 1-imino derivatives of 7-chloro-3-substituted-3,4-dihydro-1,9(2H,10H)-acridinediones and related structures” (J Med Chem, 1992).
Values joined by “and” are separate entries in the source; they are usually repeats but may differ in a detail not shown here. Equal values may be shown once.

Tests used:
Format in all cases: functional
Plasmodium berghei [1] = test: Antimalarial activity in Plasmodium berghei infected mice (Mus musculus) after 40 mg/kg subcutaneous dose
How it was run: (§1)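 […] in mice infected with a normal drug-sensitive P. berghei strain. Compound dissolved or suspended in sesame or peanut oil, given as a single subcutaneous dose 72 h postinfection.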

Plasmodium berghei [2] = test: Antimalarial activity in Plasmodium berghei infected mice (Mus musculus) after subcutaneous 640 mg/kg dose
How it was run: (§2)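 Normal drug-sensitive P. berghei strain in mice. Compound dissolved or suspended in sesame or peanut oil, given parenterally as a single subcutaneous dose 72 h postinfection.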

Plasmodium berghei [3] = test: Antimalarial activity in Plasmodium berghei infected mice (Mus musculus) after 160 mg/kg subcutaneous dose; how it was run: as §1
Plasmodium berghei [4] = test: Antimalarial activity in Plasmodium berghei infected mice (Mus musculus) after 80 mg/kg subcutaneous dose; how it was run: as §1
Plasmodium berghei [5] = test: Antimalarial activity in Plasmodium berghei infected mice (Mus musculus) after 320 mg/kg subcutaneous dose; how it was run: as §1
Plasmodium berghei [6] = test: Antimalarial activity in Plasmodium berghei infected mice (Mus musculus) after subcutaneous 320 mg/kg dose; how it was run: as §2
Plasmodium berghei [7] = test: Antimalarial activity Plasmodium berghei infected mice (Mus musculus) after 640 mg/kg subcutaneous dose; how it was run: as §1
Plasmodium berghei [8] = test: Antimalarial activity in Plasmodium berghei infected mice (Mus musculus) after 20 mg/kg subcutaneous dose; how it was run: as §1
Plasmodium berghei [9] = test: Antimalarial activity in Plasmodium berghei infected mice (Mus musculus) after subcutaneous 160 mg/kg dose; how it was run: as §2

| SMILES | Delta mean survival time (Plasmodium berghei [1]) | No. of cured mice (Plasmodium berghei [2]) | Delta mean survival time (Plasmodium berghei [3]) | Delta mean survival time (Plasmodium berghei [4]) | Delta mean survival time (Plasmodium berghei [5]) | No. of cured mice (Plasmodium berghei [6]) | Delta mean survival time (Plasmodium berghei [7]) | Delta mean survival time (Plasmodium berghei [8]) | No. of cured mice (Plasmodium berghei [9]) | No. of cured mice (Plasmodium berghei [2]; 640 mg/kg) | Delta mean survival time (Plasmodium berghei [7]; 640 mg/kg) |
| --- | --- | --- | --- | --- | --- | --- | --- | --- | --- | --- | --- |
| CN(C)CCC/N=C1\CC(c2ccccc2)Cc2c1c(=O)c1cc(Cl)ccc1n2O (stereo not drawn) | 0.6 | 5 | 4.2 | 1.2 | 8.8 |  |  |  |  |  |  |
| CN(C)CCC/N=C1\CC(c2cccc(Br)c2)Cc2c1c(=O)c1cc(Cl)ccc1n2O (stereo not drawn) | 1.6 | 5 | 9.4 | 5.3 | 10.2 | 2 |  |  |  |  |  |
| O=C1CC(c2ccccn2)Cc2nc3ccc(Cl)cc3c(O)c21 (stereo not drawn) |  |  | 2.4 | 1.1 | 7.3 |  | 4.4 |  |  |  |  |
| Cc1ccc(C2C/C(=N\CCCN(C)C)c3c(nc4ccc(Cl)cc4c3O)C2)cc1 (stereo not drawn) | 0.8 | 2 | 6.6 | 1.4 | 6.5 | 2 | 9.8 |  |  |  |  |
| COc1ccc2nc3c(c(O)c2c1)C(=O)CC(c1ccc(C(F)(F)F)cc1)C3 (stereo not drawn) | -0.3 |  | 2.9 | 0.1 | 2.3 |  | 4.4 |  |  |  |  |
| CN(C)CCC/N=C1\CC(c2ccc([N+](=O)[O-])cc2)Cc2nc3ccc(Cl)cc3c(O)c21 (stereo not drawn) | 1 | 1 | 8.6 | 3 | 11.6 |  | 11.8 | 0.4 |  |  |  |
| CCN(CC)CC/N=C1\CC(c2cc(OC)c(OC)c(OC)c2)Cc2c1c(=O)c1cc(Cl)ccc1n2O (stereo not drawn) | 0.8 |  | 1.2 |  | 5 |  | 6 |  |  |  |  |
| CCN1CCCC(/N=C2\CC(c3ccc(Cl)c(Cl)c3)Cc3c2c(=O)c2cc(Cl)ccc2n3O)C1 (stereo not drawn) |  | 5 | 8.3 | 7.2 | 8.8 | 4 |  |  | 2 |  |  |
| CCN(CC)CCO/N=C1\CC(c2ccc(Cl)c(Cl)c2)Cc2c1c(=O)c1cc(Cl)ccc1n2O (stereo not drawn) |  |  | 2.1 | 0.9 | 3.7 |  | 8.7 |  |  |  |  |
| CN(C)CCC/N=C1\CC(c2cccc3ccccc23)Cc2c1c(=O)c1cc(Cl)ccc1n2O (stereo not drawn) | 2.6 | 5 | 9.3 | 7.1 | 4.7 | 4 |  |  | 1 |  |  |
| O=C1CC(c2cccc(C(F)(F)F)c2)Cc2c1c(=O)c1cc(Cl)ccc1n2[O-].[Na+] (stereo not drawn) | 7.8 | 5 | 13.8 | 10 | 16 | 3 |  | 6.4 |  |  |  |
| O=C1CC(c2ccc(Cl)c(Cl)c2)Cc2nc3ccc(Cl)cc3c(O)c21 (stereo not drawn) |  | 2 | 7.7 | 2.1 | 10.2 | 1 | 11.2 |  | 1 |  |  |
| O=C1CC(c2ccc(Cl)c(Cl)c2)Cc2c1c(=O)c1ccccc1n2O (stereo not drawn) |  | 2 | 5.1 | 3.1 | 7.7 | 1 | 12.6 |  |  |  |  |
| COc1ccc(C2C/C(=N\CCCN(C)C)c3c(n(O)c4ccc(Cl)cc4c3=O)C2)cc1 (stereo not drawn) |  | 3 | 0.7 | 0.1 | 6.5 |  | 8.4 |  |  |  |  |
| O=c1c2c(n(O)c3ccc(Cl)cc13)CC(c1cccc(C(F)(F)F)c1)C/C2=N\Cc1ccc(Cl)c(Cl)c1 (stereo not drawn) |  | 5 | 8.4 | 4.4 | 11.5 | 2 |  |  |  |  |  |
| O=c1c2c(n(O)c3ccc(Cl)cc13)CC(c1cccc(C(F)(F)F)c1)C/C2=N\C1CCN(Cc2ccccc2)CC1 (stereo not drawn) | 6.8 | 1 | 8.6 | 3.8 | 8.4 |  | 11.1 |  | 2 |  |  |
| N=C1CC(c2cccc(C(F)(F)F)c2)Cc2c1c(=O)c1cc(Cl)ccc1n2O (stereo not drawn) | 1.4 |  | 3.8 | 3.4 | 7.6 |  | 8.2 |  |  |  |  |

| SMILES | Delta mean survival time (Plasmodium berghei [1]) | No. of cured mice (Plasmodium berghei [2]) | Delta mean survival time (Plasmodium berghei [3]) | Delta mean survival time (Plasmodium berghei [4]) | Delta mean survival time (Plasmodium berghei [5]) | No. of cured mice (Plasmodium berghei [6]) | Delta mean survival time (Plasmodium berghei [7]) | Delta mean survival time (Plasmodium berghei [8]) | No. of cured mice (Plasmodium berghei [9]) | No. of cured mice (Plasmodium berghei [2]; 640 mg/kg) | Delta mean survival time (Plasmodium berghei [7]; 640 mg/kg) |
| --- | --- | --- | --- | --- | --- | --- | --- | --- | --- | --- | --- |
| COc1cc(C2CC(=O)c3c(n(O)c4ccc(Cl)cc4c3=O)C2)cc(OC)c1OC (stereo not drawn) |  |  | 1.8 | 1.3 | 2.7 |  | 7 |  |  |  |  |
| O=C1CC(C2CCCCC2)Cc2c1c(=O)c1cc(Cl)ccc1n2O (stereo not drawn) |  | 1 | 2.9 | 2.5 | 6.5 |  | 12.7 |  |  |  |  |
| CCC1/C(=N\CCCN(C)C)c2c(nc3ccc(Cl)cc3c2O)CC1c1ccc(C(F)(F)F)cc1 (stereo not drawn) | 3.3 |  |  | 5.3 | 10 | 2 |  | 0.3 |  | 4 and 3 | 6.7 and 10.2 |
| CN(C)c1ccc(C2CC(=O)c3c(n(O)c4ccc(Cl)cc4c3=O)C2)cc1 (stereo not drawn) | 1.6 | 5 | 6.6 | 5.8 | 6.8 | 3 |  |  | 1 |  |  |
| CN(C)CCC/N=C1\CC(c2c(Cl)cccc2Cl)Cc2c1c(=O)c1cc(Cl)ccc1n2O (stereo not drawn) | 1.2 | 5 | 9.4 | 4.1 | 7.2 | 1 |  |  | 1 |  |  |
| CN(C)CCC/N=C1\CC(c2ccc(Cl)cc2Cl)Cc2nc3c(Cl)ccc(Cl)c3c(O)c21 (stereo not drawn) |  |  |  | 0 | 0 |  |  | 1.2 |  |  |  |
| CSCCC/N=C1\CC(c2ccc(Cl)c(Cl)c2)Cc2c1c(=O)c1cc(Cl)ccc1n2O (stereo not drawn) |  | 1 | 1.7 |  | 4.1 |  | 3.7 |  |  |  |  |
| C/N=C1\CC(c2ccc(Cl)c(Cl)c2)Cc2c1c(=O)c1cc(Cl)ccc1n2O (stereo not drawn) |  | 3 | 6.4 | 3.3 | 10.7 |  | 10.8 |  |  |  |  |
| CN(C)CCC/N=C1\CC(c2ccc(N(C)C)cc2)Cc2c1c(=O)c1cc(Cl)ccc1n2O (stereo not drawn) |  | 5 | 6.8 | 0.9 | 7.4 | 3 |  |  |  |  |  |
| COc1cc(C2C/C(=N\CCCN(C)C)c3c(n(O)c4ccc(Cl)cc4c3=O)C2)cc(OC)c1OC (stereo not drawn) |  |  | 1 |  | 4 |  | 4.3 |  |  |  |  |
| Cc1ccc(C2C/C(=N\CCCN(C)C)c3c(n(O)c4ccc(Cl)cc4c3=O)C2)cc1 (stereo not drawn) | 0.2 | 4 | 3 | 1.8 | 6 | 2 | 1 |  |  |  |  |
| CC(C)C1CC(=O)c2c(n(O)c3ccc(Cl)cc3c2=O)C1 (stereo not drawn) | 0.3 | 5 | 3.5 | 1.7 | 8.3 |  |  | 0.1 |  |  |  |
| O=C1CC(c2cccc3ccccc23)Cc2c1c(=O)c1cc(Cl)ccc1n2O (stereo not drawn) |  | 4 | 6.9 | 2.3 | 5.7 | 2 | 13.7 |  |  |  |  |
| CCN(CC)C1CCC(/N=C2\CC(c3ccc(Cl)c(Cl)c3)Cc3c2c(=O)c2cc(Cl)ccc2n3O)CC1 (stereo not drawn) | 5.6 | 5 |  | 7.2 | 12.1 | 3 |  |  | 5 |  |  |
| O=C1CC(c2cccc(C(F)(F)F)c2)Cc2nc3ccc(Cl)cc3c(O)c21 (stereo not drawn) |  |  | 2.3 | 0.3 | 3.3 |  | 5.3 |  |  |  |  |
| COc1ccc(C2CC(=O)c3c(n(O)c4ccc(Cl)cc4c3=O)C2)cc1 (stereo not drawn) | 0.6 |  | 1.4 | 1.2 | 4.6 |  | 5.7 | 0.6 |  |  |  |
| CN(C)CCC/N=C1\CC(c2ccncc2)Cc2nc3ccc(Cl)cc3c(O)c21 (stereo not drawn) | 0.1 |  | 1.3 | 1.3 | 2.5 |  | 4.3 | 0.7 |  |  |  |
